The source made the active and inactive calls.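 Rule for the calls: active = cytotoxic IC50, the dose that kills half the cells, at 20 µM or lower; inactive = the rest.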
The compounds below were run on CHO-CHOP cells viability, ATPLite luminescence, 6 h (assay: cytotoxicity in CHO-CHOP reporter cells, SAR follow-up, cytotoxicity control for UPR apoptotic arm activator project, cell-based, 6 h exposure, ATPLite luminescence (AID 588557)).
In short: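 Assay system: CHO-CHOP reporter cells / Input: 500 cells per well / Buffer or medium: F12 medium with 10% fetal bovine serum / Compound: dose response, DMSO ≤1% final / Times: 16–18 h pre-dosing growth, then 6 h exposure at 37 °C / Technique: ATPLite 1-Step luminescence / Benchmarks: tunicamycin 10 µg/mL final as positive control, DMSO alone as negative control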

Row | Structure (SMILES) | IC50
1 | O=C(Nc1nc2c(F)cc(F)cc2s1)c1ccccn1 | 9.57 µM
2 | O=C(Nc1ccc(S(=O)(=O)N2CCC(F)CC2)cc1)c1ccc([N+](=O)[O-])o1 | > 80 µM (inactive)
3 | O=C(Nc1nc2c(F)cccc2s1)c1ccccn1 | 4.42 µM
4 | O=C(Nc1nc2c(F)c(F)ccc2s1)c1ccccn1 | 15.1 µM
5 | O=C(Nc1nc2cc(F)cc(F)c2s1)c1ccccn1 | 8.88 µM
6 | O=C(Nc1nc2ccc(F)c(F)c2s1)c1ccccn1 | 13.4 µM
7 | O=C(Nc1nc2c(F)ccc(F)c2s1)c1ccccn1 | 23.6 µM (inactive)
8 | O=C(Nc1ccc(S(=O)(=O)C2CCCCC2)cc1)c1ccc([N+](=O)[O-])o1 | > 80 µM (inactive)
9 | O=C(Nc1ccc(S(=O)(=O)N2CCC(O)CC2)cc1)c1ccc([N+](=O)[O-])o1 | > 80 µM (inactive)
10 | Cc1cc(C)c2nc(NC(=O)c3ccccn3)sc2c1 | 16.2 µM
11 | O=C(Nc1nc2c(Cl)cc(Cl)cc2s1)c1ccccn1 | > 80 µM (inactive)
12 | O=C(Nc1ccc(S(=O)(=O)c2ccccc2)cc1)c1ccc([N+](=O)[O-])o1 | > 80 µM (inactive)
13 | CC1(C)CCN(S(=O)(=O)c2ccc(NC(=O)c3ccc([N+](=O)[O-])o3)cc2)CC1 | > 80 µM (inactive)
14 | O=C(Nc1ccc(S(=O)(=O)N2CCCCC2)cc1)c1ccc([N+](=O)[O-])o1 | > 80 µM (inactive)
15 | CC1CN(S(=O)(=O)c2ccc(NC(=O)c3ccc([N+](=O)[O-])o3)cc2)CC(C)O1 (stereo not given) | > 80 µM (inactive)
16 | O=C(Nc1nc2cc(F)c(F)cc2s1)c1ccccn1 | 8.4 µM
17 | O=C(Nc1nc2ccc(F)cc2s1)c1ccccn1 | 4.52 µM
18 | O=C(Nc1ccc(S(=O)(=O)N2CCCC2)cc1)c1ccc([N+](=O)[O-])o1 | 74.6 µM (inactive)
19 | O=C(Nc1ccc(S(=O)(=O)N2CCC(Cl)CC2)cc1)c1ccc([N+](=O)[O-])o1 | > 80 µM (inactive)
20 | O=C(Nc1ccc(S(=O)(=O)C2CCOCC2)cc1)c1ccc([N+](=O)[O-])o1 | > 80 µM (inactive)
21 | O=C(Nc1ccc(S(=O)(=O)N2CCOCC2)cc1)c1ccc([N+](=O)[O-])s1 | > 80 µM (inactive)
22 | O=C(Nc1nc2cccc(F)c2s1)c1ccccn1 | 7.07 µM
23 | O=C(Nc1ccc(S(=O)(=O)N2CCNCC2)cc1)c1ccc([N+](=O)[O-])o1 | > 80 µM (inactive)
24 | O=C(Nc1nc2cc(F)ccc2s1)c1ccccn1 | 2.7 µM
25 | O=C(Nc1ccc(S(=O)(=O)N2CCC3(CCCCC3)CC2)cc1)c1ccc([N+](=O)[O-])o1 | > 80 µM (inactive)
26 | O=C(Nc1nc2ccc(Cl)cc2s1)c1ccccn1 | 3.84 µM
27 | O=C(Nc1nc2ccc(C(F)(F)F)cc2s1)c1ccccn1 | 4.63 µM
28 | CC(C)(C)C1CCN(S(=O)(=O)c2ccc(NC(=O)c3ccc([N+](=O)[O-])o3)cc2)CC1 | > 80 µM (inactive)
29 | O=C(Nc1ccc(S(=O)(=O)N2CCOCC2)cc1)c1ccc([N+](=O)[O-])o1 | > 80 µM (inactive)
30 | CC1CCN(S(=O)(=O)c2ccc(NC(=O)c3ccc([N+](=O)[O-])o3)cc2)CC1 | > 80 µM (inactive)

— PubChem BioAssay AID588557 (Sanford-Burnham Center for Chemical Genomics, 2011)
